Test results reported in ChEMBL document CHEMBL1143817, “Pharmacokinetics of penicillin g in very-low-birth-weight neonates” (Antimicrob Agents Chemother, 2007).
Several values for one entry are separate records, joined by “and”; a condition that tells them apart may be missing. Equal values may be shown once.

Columns and labels:
Format in all cases: ADME, organism-based
[1] = Cmax in human very low birth weight preterm neonates at 14 mg/kg, iv administered every 12 hrs after 24 hrs; parameters: dose 14 mg/kg, route intravenous; conditions: in vivo
Outline: (§1)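 Penicillin G was diluted in normal saline to 50,000 IU/ml and given as a slow (~2 min) IV bolus q12h (group 1, 50,000 IU/kg; group 2, 25,000 IU/kg) to neonates of <28 wk GA and <1,200 g. Plasma was sampled at steady state (doses 3–8): predose and at 2 and 30 min, 1.5, 4, 8 and 12 h. Assay by HPLC-UV (200 nm). AUC0-12 by log-linear trapezoidal rule; noncompartmental bolus model.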

Homo sapiens [2] = experiment: Volume of distribution at steady state in human term neonates at 15 mg/kg, im administered every 12 hrs after 24 hrs; parameters: dose 15 mg/kg, route intramuscular; conditions: in vivo
[3] = Clearance in human very low birth weight preterm neonates at 14 mg/kg, iv administered every 12 hrs after 24 hrs; parameters: dose 14 mg/kg, route intravenous; conditions: in vivo; outline: as §1
Homo sapiens [4] = experiment: Effect on glomerular filtration in human very low birth weight preterm neonates urine assessed as creatinine clearance at 15 mg/kg, iv administered every 12 hr after 24 hrs; parameters: dose 15 mg/kg, route intravenous; conditions: in vivo
[5] = AUC (0 to 12) in human very low birth weight preterm neonates at 14 mg/kg, iv administered every 12 hrs after 24 hrs; parameters: time < 12 hr, dose 14 mg/kg, route intravenous; conditions: plasma; outline: as §1
[6] = Effect on glomerular filtration in human very low birth weight preterm neonates urine assessed as drug clearance at 15 mg/kg, iv administered every 12 hrs after 24 hrs; parameters: dose 15 mg/kg, route intravenous; conditions: read-out: CL_renal
[7] = Effect on glomerular filtration in human very low birth weight preterm neonates urine assessed as drug clearance at 30 mg/kg, iv administered every 12 hrs after 24 hrs; parameters: dose 30 mg/kg, route intravenous; conditions: read-out: CL_renal
[8] = Volume of distribution at steady state in human very low birth weight preterm neonates at 28 mg/kg, iv; parameters: dose 28 mg/kg, route intravenous; conditions: in vivo, read-out: Vdss; outline: as §1
[9] = Cmax in human very low birth weight preterm neonates at 28 mg/kg, iv administered every 12 hrs after 24 hrs; parameters: dose 28 mg/kg, route intravenous; conditions: in vivo; outline: as §1
Homo sapiens [10] = experiment: Effect on glomerular filtration in human very low birth weight preterm neonates urine assessed as creatinine clearance at 30 mg/kg, iv administered every 12 hr after 24 hrs; parameters: dose 30 mg/kg, route intravenous; conditions: in vivo
[11] = Half life in human term neonates at 15 mg/kg, im administered every 12 hrs after 24 hrs; parameters: dose 15 mg/kg, route intramuscular; conditions: in vivo
[12] = Half life in human adults at […], iv administered every 12 hrs after 24 hrs; parameters: route intravenous; conditions: in vivo
[13] = Clearance in human very low birth weight preterm neonates at 28 mg/kg, iv administered every 12 hrs after 24 hrs; parameters: dose 28 mg/kg, route intravenous; conditions: in vivo; outline: as §1
[14] = Half life in human very low birth weight preterm neonates at 14.3 mg/kg, iv administered every 12 hrs after 24 hrs; parameters: dose 14.3 mg/kg, route intravenous; conditions: in vivo; outline: as §1
[15] = Half life in human very low birth weight preterm neonates at 28 mg/kg, iv administered every 12 hrs after 24 hrs; parameters: dose 28 mg/kg, route intravenous; conditions: in vivo; outline: as §1
[16] = Cmax in human term neonates at 15 mg/kg, im administered every 12 hrs after 24 hrs; parameters: dose 15 mg/kg, route intramuscular; conditions: in vivo
Homo sapiens [17] = experiment: Effect on glomerular filtration in human very low birth weight preterm neonates urine assessed as creatinine excretion at 15 mg/kg, iv administered every 12 hrs after 24 hrs; parameters: dose 15 mg/kg, route intravenous; conditions: in vivo
Outline: (§2)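 Creatinine excretion was measured in urine collected in 4-h intervals over the 12 h after a steady-state IV penicillin G dose (25,000 or 50,000 IU/kg q12h). Diapers were weighed to estimate losses, and a period was accepted if ≥90% of its output was collected. Excretion is expressed per 24 h per kg.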

[18] = Volume of distribution at steady state in human very low birth weight preterm neonates at 14 mg/kg, iv; parameters: dose 14 mg/kg, route intravenous; conditions: in vivo, read-out: Vdss; outline: as §1
Homo sapiens [19] = experiment: Effect on glomerular filtration in human very low birth weight preterm neonates urine assessed as creatinine excretion at 30 mg/kg, iv administered every 12 hrs after 24 hrs; parameters: dose 30 mg/kg, route intravenous; conditions: in vivo; outline: as §2
[20] = AUC (0 to 12) in human very low birth weight preterm neonates at 28 mg/kg, iv administered every 12 hrs after 24 hrs; parameters: time < 12 hr, dose 28 mg/kg, route intravenous; conditions: plasma; outline: as §1
[21] = Cmax in human adults at […], iv administered every 12 hrs after 24 hrs; parameters: route intravenous; conditions: in vivo
[22] = Volume of distribution at steady state in human adults at […], iv administered every 12 hrs after 24 hrs; parameters: route intravenous; conditions: in vivo, read-out: Vdss
[23] = Cmin in human very low birth weight preterm neonates at 28 mg/kg, iv administered every 12 hrs after 24 hrs; parameters: dose 28 mg/kg, route intravenous; conditions: in vivo, read-out: Cmin; outline: as §1

Work on `CC1(C)S[C@@H]2[C@H](NC(=O)Cc3ccccc3)C(=O)N2[C@H]1C(=O)O` [PENICILLIN G] yielded a Cmax [1] of 58.9 µg/mL, a Vdss (Homo sapiens [2]) of 0.51 L/kg and a clearance [3] of 0.09 L/h/kg. For the same compound, the Creatinine_CL (Homo sapiens [4]) was 0.53 ml/min and 0.57 ml/min.kg, the AUC at 12 h [5] was 161 µg·h/mL and the CL renal [6] was 0.31 mL/min and 0.38 mL/min/kg. For the same compound, the CL renal [7] was 0.27 mL/min and 0.46 mL/min/kg, the Vd [8] was 0.41 L/kg and the Cmax [9] was 146 µg/mL. For the same compound, the Creatinine_CL (Homo sapiens [10]) was 0.26 ml/min and 0.3 ml/min.kg, the half-life [11] was 3.4 h and the half-life [12] was 0.5 h. It also gave a clearance [13] of 0.072 L/h/kg, a half-life [14] of 4.6 h and a half-life [15] of 3.8 h. It also gave a Cmax [16] of 22 µg/mL, an Activity (Homo sapiens [17]) of 70.6 µmol/kg and a Vd [18] of 0.64 L/kg. The Activity (Homo sapiens [19]) was 50.6 µmol/kg, the AUC at 12 h [20] was 389 µg·h/mL and the Cmax [21] was 45 µg/mL. For the same compound, the Vd [22] was 0.5 L/kg and the concentration at 24 h [23] was 7.1 µg/mL.
